# Measurements as given in ChEMBL document CHEMBL3763156, “Imidazole-based pinanamine derivatives: Discovery of dual inhibitors of the wild-type and drug-resistant mutant of the influenza A virus” (Eur J Med Chem, 2016).
# Assays:
# [1] = tested on: Influenza A virus; experiment: Antiviral activity against amantadine-sensitive Influenza A virus A/HK/68 (H3N2) expressing wild type M2 ion channel infected in MDCK cells assessed as protection against virus induced cytopathic effect after 48 hrs by microscopic analysis; type: functional, organism-based, Influenza A virus (A/Hong Kong/1/1968(H3N2))
# Outline: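 MDCK cells were grown 24 h to a confluent monolayer and rinsed twice. They were infected with 100 TCID50 virus for 2 h at 37 °C in 5% CO2, and the inoculum was removed. Serial two-fold compound dilutions in DMEM with 1.5 µg/mL trypsin were added for 48 h at 34 °C in 5% CO2. CPE percentage was scored microscopically. IC50 came from non-linear regression, as the mean of 2–3 determinations.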
# [2] = Cytotoxicity against MDCK cells assessed as cell viability after 48 hrs by MTT assay; type: cell-based, Canis lupus familiaris; conditions: dog
# Outline: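 Uninfected MDCK cells were exposed to various compound concentrations for 48 h. MTT was added from a 5 mg/mL stock for 4 h at 37 °C, stopped with DMSO, and read at 490 nm. CC50 was calculated by the Reed–Muench method, as the mean of 2–3 determinations.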
# [3] = tested on: Influenza A virus; experiment: Antiviral activity against amantadine-sensitive Influenza A virus A/HK/68 (H3N2) expressing wild type M2 ion channel infected in MDCK cells assessed as cell viability after 48 hrs by MTT assay; type: functional, organism-based, Influenza A virus (A/Hong Kong/1/1968(H3N2))
# Outline: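 Infected MDCK cells were given compound for 48 h, and the CPE-based result was confirmed by MTT viability. MTT was added from a 5 mg/mL stock for 4 h at 37 °C, stopped with DMSO, and read as absorbance at 490 nm. The 50% effective concentration was calculated by the Reed–Muench method, as the mean of 2–3 determinations.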
# [4] = target: Matrix protein 2 (Influenza A virus (A/Udorn/307/1972(H3N2))) (UniProt P0DOF8); experiment: Inhibition of Influenza A virus wild type M2 ion channel expressed in 293Trex cells at 100 uM after 2 mins by patch clamp assay; type: cell-based
# [5] = target: Matrix protein 2 (Influenza A virus (A/Udorn/307/1972(H3N2))) (UniProt P0DOF8); experiment: Inhibition of Influenza A virus wild type M2 ion channel expressed in Xenopus oocytes at 100 uM after 2 mins by two-electrode voltage clamp assay; type: cell-based
# Outline: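 A/M2 channel (S31N for line 7, wild type for line 9) was expressed in Xenopus oocytes and recorded by two-electrode voltage clamp. Compound was applied at 100 µM, and the percentage inhibition of channel current was taken after 2 min. Values are mean ± SD.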
# [6] = Influenza A virus, MDCK, 48 h, read-out: IC50
SMILES,IC50 ([1]; mdck),CC50 at 48 h [2],"IC50 [1, 6]",IC50 [3],inhibition [4],inhibition [5]
C[C@@H]1[C@H]2C[C@@H](C[C@H]1NCc1cnc(-c3cccs3)[nH]1)C2(C)C,Not Active,75.6 µM,,,,
Cc1nc(C2CC2)[nH]c1CN[C@@H]1C[C@@H]2C[C@H]([C@H]1C)C2(C)C,,74.9 µM,15.3 µM,21.2 µM,,
C[C@@H]1[C@H]2C[C@@H](C[C@H]1NCc1cnc(-c3ccccc3)[nH]1)C2(C)C,,79.9 µM,7.6 µM,10.7 µM,,
C[C@@H]1[C@H]2C[C@@H](C[C@H]1NCc1[nH]cnc1C(C)(C)C)C2(C)C,,72.3 µM,8.3 µM,12.9 µM,,
CCCc1nc(C2CC2)[nH]c1CN[C@@H]1C[C@@H]2C[C@H]([C@H]1C)C2(C)C,,112 µM,6.9 µM,10.8 µM,,
C[C@@H]1[C@H]2C[C@@H](C[C@H]1NCc1cnc(C3CCCC3)[nH]1)C2(C)C,Not Active,37.2 µM,,,,
Cc1nc(C(C)C)[nH]c1CN[C@@H]1C[C@@H]2C[C@H]([C@H]1C)C2(C)C,Not Active,73.1 µM,,,,
Cc1nc[nH]c1CN[C@@H]1C[C@@H]2C[C@H]([C@H]1C)C2(C)C,,252 µM,3.2 µM,,95.8%,
C[C@@H]1[C@H]2C[C@@H](C[C@H]1NCc1cnc(C3CC3)[nH]1)C2(C)C,Not Active,94.5 µM,,,,
CCCCc1ncc(CN[C@@H]2C[C@@H]3C[C@H]([C@H]2C)C3(C)C)[nH]1,Not Active,70.4 µM,,,,
CCc1nc[nH]c1CN[C@@H]1C[C@@H]2C[C@H]([C@H]1C)C2(C)C,,180 µM,5.8 µM,6.7 µM,,
C[C@@H]1[C@H]2C[C@@H](C[C@H]1NCc1cncn1C)C2(C)C,,,12 µM,,,
CC(C)Cc1ncc(CN[C@@H]2C[C@@H]3C[C@H]([C@H]2C)C3(C)C)[nH]1,,74.8 µM,8.7 µM,15.2 µM,,
CCCc1nc(-c2ccccc2)[nH]c1CN[C@@H]1C[C@@H]2C[C@H]([C@H]1C)C2(C)C,,143 µM,13.5 µM,15.2 µM,,
CCCc1nc(C(C)C)[nH]c1CN[C@@H]1C[C@@H]2C[C@H]([C@H]1C)C2(C)C,,156 µM,10.2 µM,13.5 µM,,
CCCc1nc[nH]c1CN[C@@H]1C[C@@H]2C[C@H]([C@H]1C)C2(C)C,,200 µM,2.5 µM,3.3 µM,,97.9%
CCc1nc(C)c(CN[C@@H]2C[C@@H]3C[C@H]([C@H]2C)C3(C)C)[nH]1,,136 µM,4.1 µM,4.5 µM,,91.7%
C[C@@H]1[C@H]2C[C@@H](C[C@H]1NCc1[nH]cnc1-c1ccccc1)C2(C)C,Not Active,39.7 µM,,,,
C[C@@H]1[C@H]2C[C@@H](C[C@H]1NCc1cnc(C3CCCCC3)[nH]1)C2(C)C,Not Active,33.5 µM,,,,
C[C@@H]1[C@H]2C[C@@H](C[C@H]1NCc1[nH]cnc1C1CC1)C2(C)C,,162 µM,3.4 µM,3.8 µM,,
CCc1ncc(CN[C@@H]2C[C@@H]3C[C@H]([C@H]2C)C3(C)C)[nH]1,Not Active,137 µM,,,,
C[C@@H]1[C@H]2C[C@@H](C[C@H]1NCc1cnc(C(C)(C)C)[nH]1)C2(C)C,,107 µM,8.8 µM,12.4 µM,,
Cc1ncc(CN[C@@H]2C[C@@H]3C[C@H]([C@H]2C)C3(C)C)[nH]1,Not Active,202 µM,,,,
CC(C)c1ncc(CN[C@@H]2C[C@@H]3C[C@H]([C@H]2C)C3(C)C)[nH]1,Not Active,114 µM,,,,
